Active and inactive are the calls of the source. The rule behind the calls is not given here.
How the values were obtained:
Echinochloa crus-galli [1] = assay: Phytogrowth-inhibitory activity against Echinochloa crusgalli assessed as inhibition of seedling germination; format: functional, organism-based
Echinochloa crus-galli [2] = assay: Phytogrowth-inhibitory activity against Echinochloa crusgalli assessed as inhibition of seedling growth; format: functional, organism-based
Procedure, shortened: (§1)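 Petri-dish seed assay at 28 °C, run at 1, 10, 100 and 1000 µg/mL with 2,4-D as positive control. Data analysed by ANOVA (p<0.05). IC50 in molar units obtained by Probit analysis of percent radicle growth inhibition.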

[3] = system: Amaranthus hypochondriacus; assay: Phytogrowth-inhibitory activity against Amaranthus hypochondriacus assessed as inhibition of seedling germination; format: functional, organism-based
[4] = system: Amaranthus hypochondriacus; assay: Phytogrowth-inhibitory activity against Amaranthus hypochondriacus assessed as inhibition of seedling growth; format: functional, organism-based; procedure, shortened: as §1
[5] = Inhibition of photosynthetic phosphorylation from water to methyl viologen in spinach leaves chloroplast; format: functional, Spinacia oleracea; details: read-out: I50
Procedure, shortened: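 ATP synthesis determined titrimetrically by pH change, with 0.05 mM MV as Hill acceptor in 100 mM sorbitol, 5 mM MgCl2, 10 mM KCl, 1 mM tricine pH 8.0. Compounds at 50–300 µM; DCMU at 0.01–10.0 µM as reference. I50 extrapolated from the percent-activity versus concentration plot.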

Spinacia oleracea [6] = assay: Effect on uncoupled photosystem 2 of spinach leaves chloroplast assessed as inhibition of electron transport from diphenylcarbazide to 2,6-dichlorophenol indophenol at 50 uM relative to control
Procedure, shortened: (§2)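 Tris-treated (0.8 M, pH 8.0) spinach thylakoids in uncoupled medium with 200 µM DPC, 100 µM DCPIP, 1 µM DBMIB and 6 mM NH4Cl. DCPIP reduction followed spectrophotometrically. Activity expressed relative to control.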

Spinacia oleracea [7] = assay: Effect on uncoupled photosystem 2 of spinach leaves chloroplast assessed as inhibition of electron transport from water to 2,6-dichlorophenol indophenol at 50 uM relative to control
Procedure, shortened: (§3)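 Uncoupled PSII as DCPIP-supported O2 evolution, monitored polarographically with a Clark electrode. Spinach thylakoids in 100 mM sorbitol, 5 mM MgCl2, 10 mM KCl, 15 mM tricine pH 8.0 and 0.5 mM KCN. Ferricyanide 300 µM replaces MV; 1 µM DBMIB, 100 µM DCPIP and 6 mM NH4Cl added. Illumination 2 min through 1% CuSO4 filter. Activity relative to control.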

Spinacia oleracea [8] = assay: Effect on uncoupled photosystem 2 of spinach leaves chloroplast assessed as inhibition of electron transport from water to 2,6-dichlorophenol indophenol at 100 uM relative to control; procedure, shortened: as §3
Spinacia oleracea [9] = assay: Effect on uncoupled photosystem 2 of spinach chloroplast assessed as inhibition of electron transport rate of water to silicomolybdate at 300 uM relative to control
Procedure, shortened: (§4)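 Intact thylakoids from market spinach leaves, stored dark 1 h at 0 °C. Uncoupled medium: 100 mM sorbitol, 5 mM MgCl2, 10 mM KCl, 15 mM tricine pH 8.0, 0.5 mM KCN, 300 µM ferricyanide, 1 µM DBMIB, 100 µM DCPIP, 6 mM NH4Cl, plus 200 µM SiMo and 10 µM DCMU. O2 evolution by Clark electrode under filtered actinic light for 2 min. Activity expressed relative to control.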

Spinacia oleracea [10] = assay: Effect on uncoupled photosystem 2 of spinach leaves chloroplast assessed as inhibition of electron transport from water to 2,6-dichlorophenol indophenol at 250 uM relative to control; procedure, shortened: as §3
Spinacia oleracea [11] = assay: Effect on uncoupled photosystem 2 of spinach leaves chloroplast assessed as inhibition of electron transport from water to 2,6-dichlorophenol indophenol at 150 uM relative to control; procedure, shortened: as §3
Spinacia oleracea [12] = assay: Effect on uncoupled photosystem 2 of spinach chloroplast assessed as inhibition of electron transport rate of water to silicomolybdate at 150 uM relative to control; procedure, shortened: as §4
Spinacia oleracea [13] = assay: Inhibition of photophosphorylation in spinach leaves chloroplast assessed as inhibition of noncyclic electron transport from water to methyl viologen in uncoupled condition; format: functional
Procedure, shortened: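 Water→0.05 mM MV O2 uptake measured with a Clark electrode in basal medium (15 mM tricine pH 8.0, 0.5 mM KCN) plus 6 mM NH4Cl as uncoupler, with 2 min actinic illumination. Compounds at 50–300 µM. I50 from the percent-activity versus concentration plot.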

Spinacia oleracea [14] = assay: Effect on uncoupled photosystem 2 of spinach chloroplast assessed as inhibition of electron transport rate of water to silicomolybdate at 50 uM relative to control; procedure, shortened: as §4
Spinacia oleracea [15] = assay: Effect on uncoupled photosystem 2 of spinach leaves chloroplast assessed as inhibition of electron transport from diphenylcarbazide to 2,6-dichlorophenol indophenol at 100 uM relative to control; procedure, shortened: as §2
Spinacia oleracea [16] = assay: Effect on uncoupled photosystem 2 of spinach chloroplast assessed as inhibition of electron transport rate of water to silicomolybdate at 100 uM relative to control; procedure, shortened: as §4
Spinacia oleracea [17] = assay: Effect on uncoupled photosystem 2 of spinach leaves chloroplast assessed as inhibition of electron transport from water to 2,6-dichlorophenol indophenol at 300 uM relative to control; procedure, shortened: as §3
Spinacia oleracea [18] = assay: Effect on uncoupled photosystem 2 of spinach leaves chloroplast assessed as inhibition of electron transport from diphenylcarbazide to 2,6-dichlorophenol indophenol at 250 uM relative to control; procedure, shortened: as §2
Spinacia oleracea [19] = assay: Effect on uncoupled photosystem 2 of spinach chloroplast assessed as inhibition of electron transport rate of water to silicomolybdate at 250 uM relative to control; procedure, shortened: as §4
Spinacia oleracea [20] = assay: Effect on uncoupled photosystem 2 of spinach chloroplast assessed as inhibition of electron transport rate of water to silicomolybdate at 200 uM relative to control; procedure, shortened: as §4
Spinacia oleracea [21] = assay: Effect on uncoupled photosystem 2 of spinach leaves chloroplast assessed as inhibition of electron transport from diphenylcarbazide to 2,6-dichlorophenol indophenol at 150 uM relative to control; procedure, shortened: as §2
Spinacia oleracea [22] = assay: Effect on uncoupled photosystem 2 of spinach leaves chloroplast assessed as inhibition of electron transport from diphenylcarbazide to 2,6-dichlorophenol indophenol at 200 uM relative to control; procedure, shortened: as §2
Spinacia oleracea [23] = assay: Effect on uncoupled photosystem 2 of spinach leaves chloroplast assessed as inhibition of electron transport from diphenylcarbazide to 2,6-dichlorophenol indophenol at 300 uM relative to control; procedure, shortened: as §2
[24] = Inhibition of light-dependent proton uptake in spinach leaves chloroplast; format: functional, Spinacia oleracea; details: read-out: I50
Procedure, shortened: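 Light-driven proton uptake recorded as a pH rise from 8.0 to 8.1 with a combination microelectrode on an expanded-scale potentiometer. Medium: 100 mM sorbitol, 5 mM MgCl2, 10 mM KCl, 1 mM tricine pH 8.0, 0.05 mM MV. Compounds at 50–300 µM. I50 read from the plot of percent activity against concentration.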

Spinacia oleracea [25] = assay: Effect on uncoupled photosystem 2 of spinach leaves chloroplast assessed as inhibition of electron transport from water to 2,6-dichlorophenol indophenol at 200 uM relative to control; procedure, shortened: as §3

In the case of O=C(O)COc1ccc(Cl)cc1Cl [2,4-DICHLOROPHENOXYACETIC ACID], the IC50 (Echinochloa crus-galli [1]) is reported as greater than 230 µM, the IC50 (Echinochloa crus-galli [2]) is reported as greater than 230 µM and the IC50 [3] is reported as 880 µM.
COC(=O)c1c(C)cc(O)c(C)c1O [ATRARIC ACID] showed an IC50 (Echinochloa crus-galli [1]) of 1100 µM, an IC50 (Echinochloa crus-galli [2]) of 610 µM and an IC50 [4] of 320 µM. The IC50 [3] was 760 µM.
Work on CN(C)C(=O)Nc1ccc(Cl)c(Cl)c1 [DCMU] yielded an IC50 [5] of 0.14 µM.
In the case of Cc1cc(OC(=O)c2c(C)cc(OC(=O)c3c(C)cc(O)cc3O)cc2O)cc(O)c1C(=O)O [GYROPHORIC ACID], the Activity (Spinacia oleracea [6]) is reported as 84.3, the Activity (Spinacia oleracea [7]) is reported as 72.1 and the Activity (Spinacia oleracea [8]) is reported as 49.7. For the same compound, the Activity (Spinacia oleracea [9]) was “Active”, the Activity (Spinacia oleracea [10]) was 4.1 and the Activity (Spinacia oleracea [11]) was 31.3. The Activity (Spinacia oleracea [12]) was 62.5, the Activity (Spinacia oleracea [13]) was “Active” and the Activity (Spinacia oleracea [14]) was 93.4. The Activity (Spinacia oleracea [15]) was 58.5, the IC50 [5] was 87.1 µM and the Activity (Spinacia oleracea [16]) was 79.9. The IC50 (Echinochloa crus-galli [1]) was 2000 µM, the Activity (Spinacia oleracea [17]) was “Active” and the Activity (Spinacia oleracea [18]) was 29.9. The Activity (Spinacia oleracea [19]) was “Active”, the IC50 (Echinochloa crus-galli [2]) was 2000 µM and the Activity (Spinacia oleracea [20]) was 41. It also gave an IC50 [4] of 2000 µM, an Activity (Spinacia oleracea [21]) of 40.3 and an Activity (Spinacia oleracea [22]) of 33.8. The Activity (Spinacia oleracea [23]) was 17.9, the IC50 [24] was 59.7 µM and the IC50 [3] was 2000 µM. It also gave an Activity (Spinacia oleracea [25]) of 16.8.
For Cc1cc(O)cc(OC(=O)c2c(C)cc(O)cc2O)c1 [LECANORIN], the Activity (Spinacia oleracea [6]) was 93.6, the Activity (Spinacia oleracea [7]) was 64.3 and the Activity (Spinacia oleracea [8]) was 37.5. For the same compound, the Activity (Spinacia oleracea [9]) was “Active”, the Activity (Spinacia oleracea [10]) was “Active” and the Activity (Spinacia oleracea [11]) was 15.7. For the same compound, the Activity (Spinacia oleracea [12]) was 8.4, the Activity (Spinacia oleracea [13]) was “Active” and the Activity (Spinacia oleracea [14]) was 59.1. It also gave an Activity (Spinacia oleracea [15]) of 86.9, an IC50 [5] of 136 µM and an Activity (Spinacia oleracea [16]) of 25. For the same compound, the IC50 (Echinochloa crus-galli [1]) was 710 µM, the Activity (Spinacia oleracea [17]) was “Active” and the Activity (Spinacia oleracea [18]) was 112. For the same compound, the Activity (Spinacia oleracea [19]) was “Active”, the IC50 (Echinochloa crus-galli [2]) was 180 µM and the Activity (Spinacia oleracea [20]) was “Active”. The IC50 [4] was 580 µM, the Activity (Spinacia oleracea [21]) was 88.9 and the Activity (Spinacia oleracea [22]) was 96. It also gave an Activity (Spinacia oleracea [23]) of 135, an IC50 [24] of 140 µM and an IC50 [3] of 760 µM. For the same compound, the Activity (Spinacia oleracea [25]) was “Active”.
COc1cc(C)c2c(=O)c3c(O)cc(OC)cc3oc2c1 [LICHEXANTHONE] showed an IC50 (Echinochloa crus-galli [1]) greater than 2000 µM, an IC50 (Echinochloa crus-galli [2]) greater than 2000 µM and an IC50 [4] greater than 2000 µM. For the same compound, the IC50 [3] was greater than 2000 µM.
In the case of COC(=O)c1c(C)cc(O)c(C=O)c1O [METHYL HAEMATOMMATE], the IC50 (Echinochloa crus-galli [2]) is reported as 29 µM.
COC(=O)c1c(C)cc(O)cc1O [METHYL ORSELLINATE] gave an IC50 (Echinochloa crus-galli [1]) of 680 µM, an IC50 (Echinochloa crus-galli [2]) of 310 µM and an IC50 [4] of 290 µM. It also gave an IC50 [3] of 360 µM.
With Cc1cc(O)cc(O)c1 [ORCINOL] the IC50 (Echinochloa crus-galli [1]) was greater than 8100 µM, the IC50 (Echinochloa crus-galli [2]) was 1100 µM and the IC50 [4] was 1000 µM. For the same compound, the IC50 [3] was 1700 µM.

— ChEMBL document CHEMBL1155605, “Effect of lichen metabolites on thylakoid electron transport and photophosphorylation in isolated spinach chloroplasts” (J Nat Prod, 2000)
